Measurements published in ChEMBL document CHEMBL3797168 (J Med Chem, 2016).
The source made the active and inactive calls.

Tests used:
Adenosine receptor A1 = molecular target: T1, Adenosine receptor A1 (Homo sapiens, UniProt P30542); experiment: Displacement of [3H]N6-R-phenylisopropyladenosine from human adenosine A1 receptor expressed in CHO cell membranes incubated for 60 mins by liquid scintillation counting analysis
T1 sequence (P30542 whole entry): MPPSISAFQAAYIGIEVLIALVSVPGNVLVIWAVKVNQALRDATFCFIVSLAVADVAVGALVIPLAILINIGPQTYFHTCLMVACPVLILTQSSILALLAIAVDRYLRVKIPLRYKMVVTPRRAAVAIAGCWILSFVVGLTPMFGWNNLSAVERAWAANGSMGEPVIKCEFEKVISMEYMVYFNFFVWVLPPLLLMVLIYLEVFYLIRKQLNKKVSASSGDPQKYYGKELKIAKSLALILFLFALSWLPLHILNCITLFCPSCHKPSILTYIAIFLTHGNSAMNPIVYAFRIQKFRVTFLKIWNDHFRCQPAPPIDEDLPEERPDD

[1] = molecular target: Adenosine receptor A2a (Homo sapiens) (UniProt P29274); experiment: Displacement of [3H]2-[p-(2-carboxyethyl)phenyl-ethylamino]-5'-N-ethylcarboxamido-adenosine from human adenosine A2A receptor expressed in HEK293 cell membranes at 10 uM incubated for 60 mins by liquid scintillation counting analysis
Adenosine receptor A3 [2] = molecular target: T2, Adenosine receptor A3 (Homo sapiens, UniProt P0DMS8); experiment: Displacement of [125I]N6-(4-amino-3-iodobenzyl)adenosine-5'-N-methyl-uronamide from human adenosine A3 receptor expressed in CHO cell membranes incubated for 60 mins by liquid scintillation counting analysis
T2 sequence (P0DMS8 whole entry): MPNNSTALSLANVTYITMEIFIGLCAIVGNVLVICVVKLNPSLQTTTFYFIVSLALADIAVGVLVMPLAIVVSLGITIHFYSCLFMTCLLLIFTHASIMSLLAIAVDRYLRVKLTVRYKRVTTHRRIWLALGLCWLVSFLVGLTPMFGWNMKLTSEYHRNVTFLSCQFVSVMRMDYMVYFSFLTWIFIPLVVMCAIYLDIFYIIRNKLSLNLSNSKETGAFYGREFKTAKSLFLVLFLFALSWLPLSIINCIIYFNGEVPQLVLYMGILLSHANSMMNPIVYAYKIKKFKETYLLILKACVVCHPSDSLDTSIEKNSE

[3] = molecular target: T3, Adenosine receptor A1 (Homo sapiens) (UniProt P30542); experiment: Displacement of [3H]N6-R-phenylisopropyladenosine from human adenosine A1 receptor expressed in CHO cell membranes at 10 uM incubated for 60 mins by liquid scintillation counting analysis
T3 sequence (whole entry): T1 sequence (P30542 whole entry)

Adenosine receptor A3 [4] = molecular target: T4, Adenosine receptor A3 (Mus musculus, UniProt Q61618); experiment: Displacement of [125I]N6-(4-amino-3-iodobenzyl)adenosine-5'-Nmethyluronamide from mouse adenosine A3 receptor expressed in HEK293 cell membranes incubated for 60 mins by liquid scintillation counting analysis
T4 sequence (Q61618 whole entry): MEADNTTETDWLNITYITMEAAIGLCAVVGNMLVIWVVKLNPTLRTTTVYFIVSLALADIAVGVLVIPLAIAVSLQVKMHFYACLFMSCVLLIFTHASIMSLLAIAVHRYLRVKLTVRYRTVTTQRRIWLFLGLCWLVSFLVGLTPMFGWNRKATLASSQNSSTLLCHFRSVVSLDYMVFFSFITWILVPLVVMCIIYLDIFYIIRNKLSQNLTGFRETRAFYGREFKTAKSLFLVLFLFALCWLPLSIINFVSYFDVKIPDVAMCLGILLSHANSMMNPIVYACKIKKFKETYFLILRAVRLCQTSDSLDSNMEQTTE

Adenosine receptor A3 [5] = molecular target: T2, Adenosine receptor A3; experiment: Agonist activity at recombinant human adenosine A3 receptor expressed in CHO cells assessed as inhibition of forskolin-stimulated cAMP accumulation preincubated for 30 mins followed by forsolkin addition measured after 15 mins by immunoassay; assay type: cell-based
Mus musculus [6] = experiment: Antineuropathic pain activity in mouse chronic constriction injury model assessed as protection against mechanoallodynia at 3 micromol/kg administered as oral gavage on day 7; assay type: functional, organism-based
Method in brief: (§1)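 Mice underwent sciatic nerve ligation (Bennett method). On day 7, at peak pain, they were dosed by oral gavage at 3 µmol/kg, n=3. Vehicle was 10% DMSO in 0.5% methylcellulose, diluted from a 5 mM DMSO stock. Ipsilateral hind paw withdrawal threshold (g) was followed over time. Experimenters were blinded.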

[7] = molecular target: Delta-type opioid receptor (Homo sapiens, UniProt P41143)
Mus musculus [8] = experiment: Antineuropathic pain activity in mouse chronic constriction injury model assessed as time duration showing protection against mechanoallodynia at 3 micromol/kg administered as oral gavage on day 7; assay type: functional; method in brief: as §1
Adenosine receptor A3 [9] = molecular target: T4, Adenosine receptor A3; experiment: Agonist activity at mouse adenosine A3 receptor expressed in HEK293 cell membranes assessed as inhibition of forskolin-stimulated cAMP accumulation preincubated for 30 mins followed by forsolkin addition measured after 15 mins by immunoassay; assay type: functional, cell-based
[10] = molecular target: Sodium-dependent dopamine transporter (Homo sapiens) (UniProt Q01959); experiment: Increase in [3H]methyl (1R,2S,3S)-3-(4-fluorophenyl)-8-methyl-8-azabicyclo[3.2.1]octane-2-carboxylate binding to recombinant human DAT expressed in HEK293 cells at 10 uM by PDSP assay; assay type: cell-based
Mus musculus [11] = experiment: Antineuropathic pain activity in mouse chronic constriction injury model assessed as protection against mechanoallodynia at 3 micromol/kg administered as oral gavage on day 7 measured at 3 hrs; assay type: functional; method in brief: as §1
Mus musculus [12] = experiment: Antineuropathic pain activity in mouse chronic constriction injury model assessed as protection against mechanoallodynia at 3 micromol/kg administered as oral gavage on day 7 measured at 1 hr; assay type: functional; method in brief: as §1

Chain of Adenosine receptor A2a (Homo sapiens) (P29274 whole entry): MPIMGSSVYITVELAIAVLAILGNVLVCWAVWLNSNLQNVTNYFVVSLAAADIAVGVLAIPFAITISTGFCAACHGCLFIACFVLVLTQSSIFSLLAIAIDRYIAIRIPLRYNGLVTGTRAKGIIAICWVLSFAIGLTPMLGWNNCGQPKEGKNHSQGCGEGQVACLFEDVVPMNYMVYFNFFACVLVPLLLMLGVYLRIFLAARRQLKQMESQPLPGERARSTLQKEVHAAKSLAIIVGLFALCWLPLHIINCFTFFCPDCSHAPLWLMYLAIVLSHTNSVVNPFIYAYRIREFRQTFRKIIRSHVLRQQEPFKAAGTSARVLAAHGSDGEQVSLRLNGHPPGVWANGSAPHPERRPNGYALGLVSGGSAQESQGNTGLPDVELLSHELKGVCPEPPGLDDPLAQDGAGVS
Chain of Sodium-dependent dopamine transporter (Homo sapiens) (Q01959 whole entry): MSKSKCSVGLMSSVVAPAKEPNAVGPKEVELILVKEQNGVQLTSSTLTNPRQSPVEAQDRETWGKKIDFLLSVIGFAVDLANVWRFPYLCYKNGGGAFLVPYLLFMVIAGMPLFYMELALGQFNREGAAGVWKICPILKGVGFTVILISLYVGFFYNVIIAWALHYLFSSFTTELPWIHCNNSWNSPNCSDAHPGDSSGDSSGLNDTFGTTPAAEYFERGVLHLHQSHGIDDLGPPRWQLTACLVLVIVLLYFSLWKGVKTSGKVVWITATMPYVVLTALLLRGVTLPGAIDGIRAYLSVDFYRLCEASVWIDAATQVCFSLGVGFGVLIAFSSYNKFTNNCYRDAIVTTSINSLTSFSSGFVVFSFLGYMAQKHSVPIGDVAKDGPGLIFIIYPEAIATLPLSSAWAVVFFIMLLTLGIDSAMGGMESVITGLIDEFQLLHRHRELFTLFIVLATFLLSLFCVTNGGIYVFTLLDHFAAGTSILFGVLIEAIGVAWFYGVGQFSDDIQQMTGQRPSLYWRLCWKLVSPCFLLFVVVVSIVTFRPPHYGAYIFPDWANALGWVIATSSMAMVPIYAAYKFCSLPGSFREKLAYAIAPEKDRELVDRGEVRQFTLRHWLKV
Chain of Delta-type opioid receptor (P41143 whole entry): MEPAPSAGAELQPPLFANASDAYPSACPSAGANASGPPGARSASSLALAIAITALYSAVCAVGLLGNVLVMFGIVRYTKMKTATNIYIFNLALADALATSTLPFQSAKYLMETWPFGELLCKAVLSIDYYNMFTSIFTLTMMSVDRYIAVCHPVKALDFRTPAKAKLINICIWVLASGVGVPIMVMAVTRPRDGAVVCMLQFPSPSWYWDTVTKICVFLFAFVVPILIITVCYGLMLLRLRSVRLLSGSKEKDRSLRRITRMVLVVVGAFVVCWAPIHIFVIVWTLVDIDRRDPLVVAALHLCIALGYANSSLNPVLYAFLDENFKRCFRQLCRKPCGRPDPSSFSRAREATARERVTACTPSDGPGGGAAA

Compound | inhibition [1] [%] | Ki (Adenosine receptor A3 [2]) [µM] | inhibition [3] [%] | other results
CNC(=O)[C@@]12C[C@@H]1[C@@H](n1cnc3c(C)nc(C#Cc4cnccn4)nc31)[C@H](O)[C@@H]2O | 17 |  | 15 | 
CNC(=O)[C@@]12C[C@@H]1[C@@H](n1cnc3cnc(C#Cc4ccc(Cl)s4)nc31)[C@H](O)[C@@H]2O | 18 | 0.06 | < 10 | Ki (Adenosine receptor A3 [4]): 0.396 µM; EC50 (Adenosine receptor A3 [5]): 0.0269 µM; Time (Mus musculus [8]): 5 h
CNC(=O)[C@@]12C[C@@H]1[C@@H](n1cnc3c(NC)nc(C#Cc4ccccc4)nc31)[C@H](O)[C@@H]2O |  |  |  | Activity (Mus musculus [6]): Active
CNC(=O)[C@@]12C[C@@H]1[C@@H](n1cnc3c(/C=C(\O)c4ccccc4)nc(C#Cc4ccccc4)nc31)[C@H](O)[C@@H]2O | 16 | 0.0785 | 16 | Ki (Adenosine receptor A3 [4]): 0.136 µM; EC50 (Adenosine receptor A3 [9]): 0.00486 µM; Activity (Mus musculus [6]): Active
CNC(=O)[C@@]12C[C@@H]1[C@@H](n1cnc3cnc(/C=C(\O)c4cnccn4)nc31)[C@H](O)[C@@H]2O | 20 | 1.48 | 14 | 
CNC(=O)[C@@]12C[C@@H]1[C@@H](n1cnc3c(OC)nc(C#Cc4ccc(Cl)s4)nc31)[C@H](O)[C@@H]2O | 27 |  |  | Ki (Adenosine receptor A1): 0.796 µM
CNC(=O)[C@@]12C[C@@H]1[C@@H](n1cnc3c(NCc4cccc(Cl)c4)nc(C#Cc4ccc(F)c(F)c4)nc31)[C@H](O)[C@@H]2O |  |  |  | Activity (Mus musculus [11]): 23.7%; Activity (Mus musculus [12]): 100%
CNC(=O)[C@@]12C[C@@H]1[C@@H](n1cnc3c(/C=C(\O)c4ccccc4)nc(Cl)nc31)[C@H](O)[C@@H]2O | 24 | 1.14 | 30 | 
CNC(=O)[C@@]12C[C@@H]1[C@@H](n1cnc3cnc(NC)nc31)[C@H](O)[C@@H]2O | < 10 | 0.604 | 17 | 

Now from value to molecule, other results behind:

inhibition [1] [%] | Ki (Adenosine receptor A3 [2]) [µM] | inhibition [3] [%] | Compound | other results
14 | 0.0985 |  | CNC(=O)[C@@]12C[C@@H]1[C@@H](n1cnc3c(C)nc(C#Cc4ccc(F)c(F)c4)nc31)[C@H](O)[C@@H]2O | Ki (Adenosine receptor A1): 5.43 µM
15 |  | 16 | CNC(=O)[C@@]12C[C@@H]1[C@@H](n1cnc3c(C)nc(C#Cc4ccc(C(C)(C)C)cc4)nc31)[C@H](O)[C@@H]2O | 
12 | 0.0422 | < 10 | CNC(=O)[C@@]12C[C@@H]1[C@@H](n1cnc3c(C)nc(C#Cc4ccc(Cl)s4)nc31)[C@H](O)[C@@H]2O | Ki (Adenosine receptor A3 [4]): 0.722 µM; EC50 (Adenosine receptor A3 [5]): 0.0125 µM; Activity (Mus musculus [6]): Active; Ki [7]: 5.8 µM
12 | 0.124 | 17 | CNC(=O)[C@@]12C[C@@H]1[C@@H](n1cnc3cnc(C#Cc4ccc(F)c(F)c4)nc31)[C@H](O)[C@@H]2O | 
34 |  | 15 | CNC(=O)[C@@]12C[C@@H]1[C@@H](n1cnc3c(C)nc(C#Cc4ccccc4)nc31)[C@H](O)[C@@H]2O | Activity [10]: 200%; Activity (Mus musculus [6]): Active
19 | 0.0943 | 24 | CNC(=O)[C@@]12C[C@@H]1[C@@H](n1cnc3c(/C=C(\O)c4ccc(C(C)(C)C)cc4)nc(C#Cc4ccc(C(C)(C)C)cc4)nc31)[C@H](O)[C@@H]2O | 
21 | 0.515 | 28 | CNC(=O)[C@@]12C[C@@H]1[C@@H](n1cnc3c(/C=C(\O)c4ccccc4Cl)nc(C#Cc4ccccc4Cl)nc31)[C@H](O)[C@@H]2O | 
